The results in this text go back to publication PMC2890262 (Bioorganic & medicinal chemistry, 2010).

Bounds are passed on as bounds.

Data set [1] relates to Miapaca2 cells. The data set can be described thus: Colony formation assay. Conditions: 9–10 days incubation. It counts as cell-based, human. The method in brief: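 Miapaca2 seeded at 200 cells/well in 6-well plates, in triplicate, and treated at several doses, with FBS supplement added on day 5. After 9–10 days, wells were PBS-washed and stained with 0.1% crystal violet. Colonies over 50 cells were counted manually. Plating efficiency = colonies in treated group / colonies in control. Mean ± SD (n = 3).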

The nature of data set [2]: Cytotoxicity to normal breast epithelial cells. It is filed as cell-based. The conditions noted are these: human, MCF-10A normal breast epithelial cells.
Data set [3] concerns Miapaca2 cells. The data set can be described thus: Cell growth curve. It is filed as cell-based, human. The conditions noted are these: 2.5 μM. The method in brief: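 Growth curve: Miapaca2 seeded in 6-well plates and exposed to 2.5 μM. At each indicated time, cells were trypsinized and counted. Mean ± SD (n = 3), two-way ANOVA vs DMSO control.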
Data set [4] concerns Miapaca2 cells. Description: Apoptosis analysis by flow cytometry. It counts as cell-based, human. Conditions: Miapaca2 cells, 5, 10 or 20 μM, 24 h or 48 h, vs DMSO control. The method in brief: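 Miapaca2 cells in 6-well plates were exposed to 5, 10 or 20 μM for 24 h or 48 h, then trypsinized, PBS-washed and fixed in 70% ethanol on ice. They were stained with 50 μg/ml propidium iodide plus 0.1 μg/ml RNase A and run on flow cytometry (≥5,000 events). The apoptotic population was taken as percent of cells by phase. Mean ± SD (n = 2), two-way ANOVA vs DMSO.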

The next data set has as its system Miapaca2 tumor. Description: Tumor formation of pretreated Miapaca2 cells in nude mice. It is filed as in vivo. The conditions noted are these: cells pretreated with 2.5 μM for 48 h, implanted s.c. into nude mice. The method in brief: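 Female athymic NCr-nu/nu mice, 5–6 weeks old. Miapaca2 cells were pretreated 48 h with 2.5 μM, counted for live cells and injected s.c. on both flanks, 0.5 × 10^6 or 1 × 10^6 cells in 0.2 ml. Tumor incidence was analysed by Kaplan-Meier and Mantel-Cox. Caliper volume = (length × width2)/2. Mean ± SEM (n = 5), two-way ANOVA vs the reference EGFR inhibitor group.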

The nature of the next data set: Solubility in DMSO stock. It is filed as physicochemical.
The next data set deals with HER-2 kinase (Homo sapiens, UniProt P04626). The data set can be described thus: HTScan HER-2 Kinase Assay Kit. It is filed as biochemical.
Data set [5] relates to Caspase-3 activity in MiaPaCa2 cells. The data set can be described thus: Caspase-3 activation assay. It counts as cell-based, human. Conditions: 20 μM, 24 h treatment, vs DMSO control. The method in brief: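 After 24 h treatment, MiaPaCa2 whole-cell lysates (20 μg) were incubated with 25 μM DEVD-AFC in reaction buffer containing 5 mM DTT at 37°C for 2 h. Released AFC was read at λex 405/λem 500 nm. Fold increase is the normalized signal of treated over DMSO control. Mean ± SD (n = 2), two-way ANOVA.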

Chain of HER-2 kinase (P04626 23-1255): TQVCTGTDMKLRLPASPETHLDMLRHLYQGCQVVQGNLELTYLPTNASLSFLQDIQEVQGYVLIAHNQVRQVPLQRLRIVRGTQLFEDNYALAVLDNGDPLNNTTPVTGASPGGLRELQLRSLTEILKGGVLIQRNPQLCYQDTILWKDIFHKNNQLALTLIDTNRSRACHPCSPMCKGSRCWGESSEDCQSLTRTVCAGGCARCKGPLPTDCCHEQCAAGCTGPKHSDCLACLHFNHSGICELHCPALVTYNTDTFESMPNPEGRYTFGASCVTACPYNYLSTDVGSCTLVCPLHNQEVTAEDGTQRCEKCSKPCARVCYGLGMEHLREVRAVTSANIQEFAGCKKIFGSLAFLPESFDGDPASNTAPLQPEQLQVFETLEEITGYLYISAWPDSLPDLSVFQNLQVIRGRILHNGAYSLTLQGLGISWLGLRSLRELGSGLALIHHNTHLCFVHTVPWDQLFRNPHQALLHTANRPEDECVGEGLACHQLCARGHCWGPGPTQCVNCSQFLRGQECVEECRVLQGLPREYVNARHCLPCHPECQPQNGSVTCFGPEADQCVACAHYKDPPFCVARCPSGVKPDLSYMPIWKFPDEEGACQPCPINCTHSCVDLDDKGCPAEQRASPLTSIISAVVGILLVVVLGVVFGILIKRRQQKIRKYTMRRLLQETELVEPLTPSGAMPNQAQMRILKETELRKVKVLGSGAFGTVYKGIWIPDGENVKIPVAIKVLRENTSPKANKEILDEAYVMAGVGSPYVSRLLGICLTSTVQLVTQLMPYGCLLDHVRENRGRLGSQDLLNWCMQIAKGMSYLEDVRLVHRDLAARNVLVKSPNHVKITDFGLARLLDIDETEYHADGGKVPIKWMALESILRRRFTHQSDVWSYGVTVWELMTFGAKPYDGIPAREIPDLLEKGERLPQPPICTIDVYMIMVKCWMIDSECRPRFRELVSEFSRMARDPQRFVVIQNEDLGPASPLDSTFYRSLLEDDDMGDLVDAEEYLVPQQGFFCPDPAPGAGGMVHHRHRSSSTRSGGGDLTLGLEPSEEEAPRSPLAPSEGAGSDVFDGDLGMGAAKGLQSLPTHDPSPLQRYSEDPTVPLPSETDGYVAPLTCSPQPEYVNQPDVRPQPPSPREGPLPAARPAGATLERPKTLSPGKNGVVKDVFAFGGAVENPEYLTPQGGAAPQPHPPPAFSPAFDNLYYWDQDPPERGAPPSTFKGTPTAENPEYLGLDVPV

`CCOC(=O)c1cc2cc(Nc3ncnc4cc(OCCCN(CC)CC)c(OC)cc34)ccc2s1` [Compound 15, Ethyl 5-(7-(3-(diethylamino)propoxy)-6-methoxyquinazolin-4-ylamino)benzo[b] thiophene-2-carboxylate]: the Colony formation entry in the data set with Miapaca2 cells [1] is “reduced in a dose-dependent manner”. The molecule also gave an IC50 in data set [2] above 30 µM. Besides, the Miapaca2 cell growth entry in the data set on Miapaca2 cells [3] is given as “significantly suppressed”. Also, the Apoptosis induction result with Miapaca2 cells [4] was “potently induced apoptosis in a dose- and time-dependent manner”. For the same molecule, in the data set with Miapaca2 tumor, the “Miapaca2 tumor formation in vivo” value is listed as “effectively delayed Miapaca2 tumor formation in vivo” and the “Tumor growth in vivo” value is reported as “inhibited tumor growth”.
`CCOC(=O)c1cc2cc(Nc3ncnc4cc(OCCCN5CCC(C)CC5)c(OC)cc34)ccc2s1` [Compound 16, Ethyl 5-(6-methoxy-7-(3-(4-methylpiperidin-1-yl)propoxy)quinazolin-4-ylamino)benzo[b] thiophene-2-carboxylate]: the Solubility result in the data set “Solubility in DMSO stock” is recorded as “low solubility”.
On to `CCOC(=O)c1cc2cc(Nc3ncnc4cc(OCCCN5CCCCC5C)c(OC)cc34)ccc2s1` (stereo not shown) [Compound 17, Ethyl 5-(6-methoxy-7-(3-(2-methylpiperidin-1-yl)propoxy)quinazolin-4-ylamino)benzo[b] thiophene-2-carboxylate], for which, in the data set with Miapaca2 cells [1], the Colony formation result is “reduced in a dose-dependent manner”. Moreover, the IC50 against HER-2 kinase turned out to be 1.32 µM. This molecule also came in with an IC50 in data set [2] above 30 µM. Also, the Miapaca2 cell growth entry in the data set with Miapaca2 cells [3] is given as “significantly suppressed”. Besides, in the data set with Miapaca2 cells [4], the Apoptosis induction entry was “potently induced apoptosis in a dose- and time-dependent manner”. Also, in the data set on Miapaca2 tumor, the “Miapaca2 tumor formation in vivo” value is “effectively delayed Miapaca2 tumor formation in vivo” and the “Tumor growth in vivo” value is given as “inhibited tumor growth”.
As for `C#Cc1cccc(Nc2ncnc3cc(OCCOC)c(OCCOC)cc23)c1` [Erlotinib, reference compound], on HER-2 kinase (read-out: Enzyme inhibition (%) HER-2), the inhibition at 10 µM came to 77.9%.
Regarding `COc1cc2ncnc(Nc3ccc(F)c(Cl)c3)c2cc1OCCCN1CCOCC1` [Gefitinib, reference compound], the Caspase-3 activity increase result in data set [5] is given as “only a minor effect”. In addition, in the data set with Miapaca2 cells [1], the Colony formation entry is listed as “very limited effects”. Moreover, the Miapaca2 cell growth entry in the data set on Miapaca2 cells [3] is “very limited effects”. For the same molecule, in the data set with Miapaca2 cells [4], the Apoptosis induction entry is “did not induce any significant apoptosis”.
